These results are taken from ChEMBL document CHEMBL3414458, “Discovery of novel 2,5-dioxoimidazolidine-based P2X(7) receptor antagonists as constrained analogues of KN62” (J Med Chem, 2015).

Assay [1] deals with Mus musculus. The experiment in a line: Antiarthritic activity in CII-induced DBA/1J mouse arthritic model assessed as decrease in chronic inflammation at 50 mg/kg, ip measured 10 days post second CII booster by Hematoxylin and eosin staining relative to CII-treated control. The class given is functional, organism-based. Details: dose 50 mg/kg. The essentials: (§1)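 Mouse type II collagen-induced arthritis; 50 mg/kg dosed by injection. Ankle histology was scored as cumulative arthritis injury scores against the vehicle-treated CII group.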

In assay [2] the test system is Mus musculus. The experiment in a line: Antiarthritic activity in CII-induced DBA/1J mouse arthritic model assessed as decrease in fibrosis at 50 mg/kg, ip measured 10 days post second CII booster by Hematoxylin and eosin staining relative to CII-treated control. Type of assay: functional, organism-based. Also on record: dose 50 mg/kg. The method, boiled down: as §1

Assay [3] deals with Mus musculus. The experiment in a line: Downregulation of iNOS expression in ankle tissue of CII-induced DBA/1J mouse arthritic model at 25 to 50 mg/kg, ip measured 10 days post second CII booster by immunoblot analysis. Type of assay: functional, organism-based.
Assay [4] has as its system Mus musculus. The experiment in a line: Antiarthritic activity in CII-induced DBA/1J mouse arthritic model assessed as decrease in abcess formation at 50 mg/kg, ip measured 10 days post second CII booster by Hematoxylin and eosin staining relative to CII-treated control. The class given is functional, organism-based. Details: dose 50 mg/kg. The essentials: as §1
Assay [5] concerns the target T1, P2X purinoceptor 7 (Mus musculus) (UniProt Q9Z1M0).
T1 sequence (whole entry): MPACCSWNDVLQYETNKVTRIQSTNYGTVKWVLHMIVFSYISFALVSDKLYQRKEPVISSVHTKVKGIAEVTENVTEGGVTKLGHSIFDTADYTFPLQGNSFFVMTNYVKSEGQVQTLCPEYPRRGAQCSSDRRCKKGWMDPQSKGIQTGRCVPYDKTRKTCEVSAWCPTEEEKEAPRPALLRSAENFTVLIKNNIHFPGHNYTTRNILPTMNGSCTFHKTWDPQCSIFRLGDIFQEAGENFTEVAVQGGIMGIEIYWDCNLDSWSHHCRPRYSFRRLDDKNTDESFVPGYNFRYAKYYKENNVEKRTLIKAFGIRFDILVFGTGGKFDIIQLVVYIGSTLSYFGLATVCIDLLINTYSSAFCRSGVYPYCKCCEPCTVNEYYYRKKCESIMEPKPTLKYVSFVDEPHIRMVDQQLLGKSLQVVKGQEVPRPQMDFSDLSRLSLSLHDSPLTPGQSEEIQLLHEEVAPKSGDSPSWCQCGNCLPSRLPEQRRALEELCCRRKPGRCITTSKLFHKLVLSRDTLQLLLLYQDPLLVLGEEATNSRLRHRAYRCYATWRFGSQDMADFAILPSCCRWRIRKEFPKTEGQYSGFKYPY
The experiment in a line: Antagonist activity at P2X7 receptor in LPS-primed mouse J774.A1 cells assessed as inhibition of ATP-induced IL-1beta release after 30 mins by ELISA. The class given is cell-based. The method, boiled down:
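J774.A1 mouse cells stimulated with 5 mM ATP; IL-1β release measured, with IC50 taken from concentration-response data.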
A general note: An ELISA detects its analyte on a solid surface through an enzyme-linked reagent.

Assay [6] has as its target T2, P2X purinoceptor 7 (Homo sapiens) (UniProt Q99572).
T2 sequence (whole entry): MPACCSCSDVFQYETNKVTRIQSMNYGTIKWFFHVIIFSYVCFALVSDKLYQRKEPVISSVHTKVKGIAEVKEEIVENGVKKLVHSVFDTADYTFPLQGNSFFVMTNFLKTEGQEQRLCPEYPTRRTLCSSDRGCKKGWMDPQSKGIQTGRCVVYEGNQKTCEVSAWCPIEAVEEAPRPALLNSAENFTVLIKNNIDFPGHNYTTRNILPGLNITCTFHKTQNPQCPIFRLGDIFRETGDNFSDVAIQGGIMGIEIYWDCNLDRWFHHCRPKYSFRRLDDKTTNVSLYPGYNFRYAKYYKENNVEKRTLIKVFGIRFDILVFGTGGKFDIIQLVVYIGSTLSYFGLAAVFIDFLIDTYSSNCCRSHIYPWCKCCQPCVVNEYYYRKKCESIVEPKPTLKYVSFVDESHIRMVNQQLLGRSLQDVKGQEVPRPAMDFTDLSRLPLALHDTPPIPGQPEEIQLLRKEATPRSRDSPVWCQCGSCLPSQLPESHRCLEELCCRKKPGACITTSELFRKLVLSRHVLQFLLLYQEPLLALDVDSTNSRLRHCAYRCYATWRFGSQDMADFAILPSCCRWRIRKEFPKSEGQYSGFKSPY
The assay can be described thus: Antagonist activity at P2X7 receptor in LPS/IFN-gamma-differentiated human THP1 cells assessed as inhibition of BzATP-induced IL-1beta release at 1 uM preincubated for 30 mins followed by BzATP induction measured after 30 mins by ELISA relative to control. The class given is cell-based. As to conditions: THP-1. The essentials: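 LPS-primed THP-1 human monocytes were stimulated with BzATP, and IL-1β release was measured by ELISA. Test compound was given at a single concentration of 1 µM, and results are expressed as percent inhibition of BzATP-induced IL-1β release.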

For orientation: inhibition means the relative decrease from the control value, in per cent.

Active and inactive are the calls of the source. No cut-off for these calls is given here. Bounds are passed on as bounds.

With `O=C1NC(=O)N(C2CCN(C(=O)c3ccc(Cl)c(C(F)(F)F)c3)CC2)C1Cc1ccc(OS(=O)(=O)c2cccc3cnccc23)cc1` (racemic), the result in the assay on Mus musculus [1], with Mus musculus [2], in the assay on Mus musculus [3] and with Mus musculus [4] was Active. Also, the inhibition result in assay [5] was “Dose-dependent effect”; in assay [6] it was more than 95%.
